Active and inactive are the calls of the source. No cut-off for these calls is given here.
How the values were obtained:
Bcl-2-like protein 1 = Bcl-2-like protein 1 (Homo sapiens, UniProt Q07817); test: Displacement of fluorescently-tagged BH3 peptide from Bcl-XL by fluorimetric assay
How it was run: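 Fluorescence-polarization competition assay in which test compound displaces a fluorescent-tagged Bak BH3-domain peptide from Bcl-xL. Unlabeled Bak(BH3) peptide served as the positive control. Output was percent inhibition of labeled-peptide binding, or IC50 as the concentration giving 50% inhibition.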

HCT-116 [1] = test: Cytotoxicity against human HCT116 cells; assay type: functional, cell-based
How it was run: (§1)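 Growth inhibition measured by a previously published method in KB (oral epidermoid carcinoma) and HCT-116 (human colon carcinoma) cells. Taxotere served as the reference compound. IC50 was reported.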

KB [2] = test: Cytotoxicity against human KB cells at 10 ug/mL; assay type: functional, cell-based
How it was run: (§2)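 Single-concentration screen at 10 µg/mL in KB (oral epidermoid carcinoma) and HCT-116 (human colon carcinoma) cells, run by a previously published cytotoxicity method. Taxotere served as the reference.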

KB [3] = test: Cytotoxicity against human KB cells; assay type: functional, cell-based; how it was run: as §1
HCT-116 [4] = test: Cytotoxicity against human HCT116 cells at 10 ug/mL; assay type: functional, cell-based; how it was run: as §2

Bcl-2-like protein 1, sequence (Q07817 whole entry): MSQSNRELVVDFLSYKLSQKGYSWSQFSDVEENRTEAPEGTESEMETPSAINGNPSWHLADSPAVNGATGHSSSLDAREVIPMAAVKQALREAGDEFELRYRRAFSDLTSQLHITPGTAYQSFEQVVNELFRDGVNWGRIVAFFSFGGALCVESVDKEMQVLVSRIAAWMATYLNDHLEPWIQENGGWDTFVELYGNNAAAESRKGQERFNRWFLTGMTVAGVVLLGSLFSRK

Compound	IC50 (Bcl-2-like protein 1; read-out: IC50)	IC50 (HCT-116 [1])	inhibition (KB [2])	IC50 (KB [3])	IC50 (Bcl-2-like protein 1)	inhibition (HCT-116 [4])
C[C@]12CCC[C@@](C)(C(=O)O)[C@@H]1CC[C@]13C[C@@H]4[C@H](C[C@H]12)[C@]4(C)C3	400 µM	–	–	–	–	–
C[C@]12[C@H](O)CC[C@@](C)(C(=O)O)[C@@H]1CC[C@]13C[C@@H](C=C[C@@H]12)[C@@](C)(O)C3	–	> 29.9 µM	inactive	> 29.9 µM	Not Active	inactive
CC(=O)O[C@@]12CO[C@@H]1C[C@H](O)[C@@]1(C)C(=O)[C@H](O)C3=C(C)[C@@H](OC(=O)[C@H](O)[C@@H](NC(=O)OC(C)(C)C)c4ccccc4)C[C@@](O)([C@@H](OC(=O)c4ccccc4)[C@H]21)C3(C)C [DOCETAXEL]	–	0.0012 µM	–	0.00015 µM	–	–
CC1=C[C@]23CC[C@@H]4[C@](C)([C@H](O)CC[C@@]4(C)C(=O)O)[C@H]2[C@H]2[C@H](C3)[C@@H]12	–	> 31.6 µM	inactive	> 31.6 µM	Not Active	inactive
C[C@]12CCC[C@@](C)(C(=O)O)[C@@H]1CC[C@]13C[C@@H](C=C[C@@H]12)[C@@](C)(O)C3	380 µM	> 31.4 µM	inactive	> 31.4 µM	–	inactive
C[C@]12C[C@]34CC[C@@H]5[C@](C)([C@H](O)CC[C@@]5(C)C(=O)O)[C@@H]3C[C@H]1[C@H]2C4	–	> 31.4 µM	inactive	> 31.4 µM	Not Active	inactive
C[C@]12CCC[C@@](C)(C(=O)O)[C@@H]1CC[C@]13C[C@@H]4[C@H](C[C@H]12)[C@]4(CO)C3	220 µM	> 31.4 µM	inactive	> 31.4 µM	–	inactive
CO[C@@]1(C)C[C@]23CC[C@@H]4[C@](C)([C@H](O)CC[C@@]4(C)C(=O)O)[C@H]2C=C[C@@H]1C3	–	> 28.7 µM	inactive	> 28.7 µM	Not Active	inactive
